# In the library only some 2.9% were active in any assay of this set; here they are far more common.
# EBNA-1 inh: EBNA-1 DNA-binding inhibitors, primary screen, biochemical, fluorescence polarization; inhibition, % at 14.8 µM; 300,000 tested, 0.34% active; AID 1950, 2009; in the data active means inhibition above about 28%
# UBC13 inh: UBC13 polyubiquitin chain formation inhibitors, primary screen, biochemical, TR-FRET, uHTS; Ubiquitin-conjugating enzyme E2 N (Homo sapiens), P61088; 330,000 tested, 0.47% active; inhibition, % at 20 µM; in the data active means inhibition above about 45%, passing the limit was not always enough; inconclusive means no clear call, values can overlap the other calls
# Target sequence (P61088 whole entry, looked up): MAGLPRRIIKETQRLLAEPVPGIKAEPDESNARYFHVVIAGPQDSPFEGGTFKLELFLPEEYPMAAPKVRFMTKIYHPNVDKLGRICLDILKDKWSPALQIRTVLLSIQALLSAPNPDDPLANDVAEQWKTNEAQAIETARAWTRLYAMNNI
# ZTA counter: counter-screen for EBNA-1 inhibitors: inhibitors of Epstein-Barr virus ZTA | 320,000 tested, 0.15% active | ZTA-DNA binding, fluorescence polarization | P03206 | inhibition, % at 11 µM; in the data active means inhibition above about 33%
# PfM18AAP inh-1: PfM18AAP inhibitors, malaria aminopeptidase, primary screen, biochemical, QFRET, recombinant enzyme. M18 aspartyl aminopeptidase (Plasmodium falciparum 3D7). 290,000 tested, 1.2% active. AID 1822, 2009. H-Glu-NHMec fluorogenic cleavage. inhibition, % at 7.35 µM;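 active means inhibition above the campaign mean inhibition over all tested compounds plus 3 SD, cut at about 28% in these data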;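 further: 0% = plate median of test compound wells and 100% = 2 mM ZnCl2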
# PfG6PD inh: PfG6PD enzyme inhibitors, primary screen, biochemical, fluorescence intensity, uHTS | glucose-6-phosphate dehydrogenase-6-phosphogluconolactonase (Plasmodium falciparum 3D7) | PfGluPho enzyme, NADPH resazurin-diaphorase fluorescence | inhibition, % at 20 µM | 350,000 tested, 0.78% active | AID 504690, 2011;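 active means inhibition reaching at least a set limit at 20 µM in the primary screen, cut at about 59% in these data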;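 further: 0% = DMSO wells with substrate and 100% = DMSO wells lacking glucose-6-phosphate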
# Apaf-1 inh: inhibitors of human Apaf-1 apoptosome, primary screen, biochemical, DEVD-Rh110 fluorescence, uHTS. Apoptotic protease-activating factor 1 (Homo sapiens), O14727. reconstituted apoptosome caspase-3 activity. inhibition, % at 20 µM. 330,000 tested, 0.71% active. AID 489030, 2010; active means inhibition of at least 40% at 20 µM;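 further: plate controls were DMSO wells for no effect and DEVD-CHO caspase inhibitor wells for full effect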
#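 Assay system: Apoptosome proteins | Medium: pH 7.5 Hepes buffer with CHAPS, BSA, DTT | Also added: Cytochrome c and DEVD-Rh110 substrate | Times: 30 min plus 50 min, RT | Detection: Rhodamine 110 fluorescence at Ex 480/Em 540 nm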
# PfM18AAP inh-2: PfM18AAP inhibitors, malaria aminopeptidase, confirmation, biochemical, QFRET, recombinant enzyme, triplicate. inhibition, % at 7.35 µM. H-Glu-NHMec fluorogenic cleavage. 2,400 tested, 28% active. shares compounds with PfM18AAP inh-1. AID 2170, 2009;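 active means mean inhibition over replicate wells above the hit cutoff set for the earlier primary screen, cut at about 29% in these data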;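 further: 0% = median of test compound wells and 100% = 2 mM ZnCl2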
# CTSL1 confirm: cathepsin L1 inhibitors, retest, confirmation, counter-screen for PFM18AAP inhibitor project, biochemical, QFRET, triplicate; shares compounds with PfM18AAP inh-1; purified cathepsin L1, Z-Leu-Arg-MCA fluorescence; inhibition, % at 5.96 µM; 2,400 tested, under 10 active; AID 2178, 2009;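 active means average inhibition across replicates above the hit cutoff set in the earlier primary screen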;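 further: 0% = median of test compound wells and 100% = Z-Phe-Ala-diazomethylketone 1 µM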
# Target sequence (P07711 whole entry, looked up): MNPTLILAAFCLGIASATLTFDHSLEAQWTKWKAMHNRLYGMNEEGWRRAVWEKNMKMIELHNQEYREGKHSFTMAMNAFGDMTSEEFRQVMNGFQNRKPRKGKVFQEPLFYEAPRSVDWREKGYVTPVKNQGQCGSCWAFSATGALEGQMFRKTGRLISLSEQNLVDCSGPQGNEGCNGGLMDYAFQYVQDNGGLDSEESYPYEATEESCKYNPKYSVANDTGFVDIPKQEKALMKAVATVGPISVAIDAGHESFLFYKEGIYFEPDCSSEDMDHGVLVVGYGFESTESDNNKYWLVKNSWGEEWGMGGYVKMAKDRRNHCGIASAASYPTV
# The depositor's hits bear a star; ? = inconclusive; · = no result shown.
SMILES,EBNA-1 inh,UBC13 inh,ZTA counter,PfM18AAP inh-1,PfG6PD inh,Apaf-1 inh,PfM18AAP inh-2,CTSL1 confirm
CCN(CC)c1ccc(NS(=O)(=O)c2ccc(OC)cc2)cc1,-3,-14,-13,32*,27,14,-27,1
Cc1cccc(C(=O)NNC(=O)c2c(-c3ccccc3Cl)noc2C)c1O,-2,2,-7,39*,-6,6,-4,0
CCCCC(=O)Oc1c(S(=O)(=O)c2ccc(C)cc2)c(C)nn1C(C)(C)C,10,0,7,0,5,20,·,·
COc1ccc(/C=N/Nc2nonc2N)cc1OC,1,15,-12,5,-8,1,·,·
O=C1CN(S(=O)(=O)c2cc(Br)ccc2Br)CCN1,·,-7,·,·,-6,-3,·,·
CC1CCN(S(=O)(=O)c2ccc(NC(=O)C3CSC4(C)CCC(=O)N34)cc2)CC1 (stereo unspecified),9,-4,7,·,10,19,·,·
Cc1ccc(C(=O)N2Cc3ccccc3CC2C(=O)O)cc1 (stereo unspecified),0,-1,4,-3,5,-23,·,·
Nc1nncn1C(=O)c1cc(Br)ccc1Cl,4,6,5,46*,-2,6,48*,10
Cc1ccc(C(=O)Nn2cnnc2)c(Cl)c1,13,-1,-17,49*,-2,-5,42*,-6
COC(=O)CN(n1cnnc1)S(=O)(=O)c1ccccc1,3,-4,-1,78*,-11,8,85*,4
N#CCC(=O)N/N=C/c1ccc(OC2CSC2)cc1,-6,4,-2,40*,-5,-1,-12,0
O=C(Cn1cncn1)c1ccccc1Br,1,3,4,39*,5,1,15,-2
NS(=O)(=O)c1cc(C(=O)Nc2ccc3c(c2)CCC3)ccc1Cl,-3,1,13,3,3,5,·,·
COc1ccccc1OCCC(=O)OCC(=O)Nc1ccc(Br)cc1F,6,2,-13,4,15,-1,·,·
Cc1ccccc1C(=O)Nc1cccc(C(=O)N/N=C/c2ccccn2)c1,3,-6,-14,-3,17,2,·,·
Cc1ccc(S(=O)(=O)C/N=C(/NC(=S)N(c2ccccc2)c2ccccc2)c2ccccc2)cc1,8,-6,2,-4,20,-6,·,·
CCCCn1cnc2c(=S)nc(N)[nH]c21,4,-6,-6,40*,48,0,-10,-5
Cc1ccc(NC(=O)C2(S(=O)(=O)c3ccc(Cl)cc3)CC2)c(Br)c1,-6,-1,-11,5,19,9,·,·
O=C(CSc1ccccn1)N1CCN(c2ccc(Cl)cc2)CC1,14,-1,-9,33*,4,5,-30,0
COc1cccc(NC(=O)c2sc3ncn(CC(=O)N4CCN(c5ccccn5)CC4)c(=O)c3c2C)c1,-2,5,4,4,7,1,·,·
CCc1ccc(N2CCN(S(=O)(=O)CC34CCC(CC3=O)C4(C)C)CC2)cc1 (stereo unspecified),·,-6,·,0,5,17,·,·
COc1ccc(-n2cc(-c3ccc(Br)cc3)[nH]c2=S)cc1,9,1,4,14,13,4,·,·
C=CCNC(=S)NNC(=O)c1ccc(Br)cc1,1,3,-7,7,-1,5,·,·
O=C(Nn1cnnc1)c1csc2ccccc12,1,10,-12,72*,9,-1,73*,-5
CCn1c(CSc2nc3ccccc3s2)nnc1SCC(=O)c1ccc(O)c(O)c1,6,-5,6,49*,-12,-7,30*,1
SMILES,EBNA-1 inh,UBC13 inh,ZTA counter,PfM18AAP inh-1,PfG6PD inh,Apaf-1 inh,PfM18AAP inh-2,CTSL1 confirm
COCC(=O)N1CCC(Oc2ccc(C(=O)N[C@H](C(=O)OC)C(C)C)cc2)CC1,-3,-5,-8,2,11,-3,·,·
COC(=O)C[C@@H]1C[C@H]2c3cc(N(C)C)ccc3O[C@H]2[C@H](CO)O1,·,·,·,·,0,·,·,·
Cc1cc(NN)nc(NS(=O)(=O)c2ccccc2)n1,-15,-9,3,35*,-7,-1,4,-4
CCn1c(-c2ccccc2O)n[nH]c1=S,-5,4,-11,19,14,-15,·,·
Cc1ccnc(NC(=S)N2CCN(c3cccc(C(F)(F)F)c3)CC2)c1,4,13,-7,39*,53,22,-20,7
Cc1ccc(S(=O)(=O)NNC(=O)Nc2ccc(Cl)cc2)cc1,21,2,-12,2,-21,9,·,·
COC(=O)C1=C(C)N(CCCC(=O)O)C(=O)NC1c1cccc(OC)c1 (stereo unspecified),8,-6,5,·,-16,2,·,·
CN(C(=O)COC(=O)/C=C/c1ccccc1)C1CCS(=O)(=O)C1 (stereo unspecified),·,·,·,·,-17,·,·,·
COC(=O)c1cnc(Oc2c(Cl)cc(N)cc2Cl)cc1C(F)(F)F,4,10,12,-5,21,-5,·,·
CCN(CC)S(=O)(=O)c1ccc2oc(SCC(=O)NC3CC3)nc2c1,5,-10,10,32*,24,7,-24,-8
O=c1cc(CN2CCN(c3ccccc3O)CC2)nc2sccn12,5,0,7,35*,10,-4,-13,-1
O=C(/C=C/c1cccc(Cl)c1)c1nc2ccccc2[nH]1,11,3,-6,32*,17,20,14,5
COc1ccc(/C=N/Nc2nn3cnnc3c3ccccc23)cc1,1,-8,-4,38*,20,5,-48,3
O=C(N/N=C/c1cccnc1)c1cc(O)c(O)c(O)c1,-12,-2,3,40*,51,2,6,-3
O=C(COc1ncnc2ccccc12)NC1CCCCC1,·,16,·,·,-7,-6,·,·
Cc1ccc2sc(NNC(=O)C3COc4ccccc4O3)nc2c1C (stereo unspecified),0,-13,26,41*,-8,18,3,3
